Measurements from ChEMBL document CHEMBL1137992, “Long hydrocarbon chain keto diols and diacids that favorably alter lipid disorders in vivo” (J Med Chem, 2004).

How the values were obtained:
Format in all cases: functional
Rattus norvegicus [1] = test: Percent decrease in HDL-cholesterol in obese Zucker rats after 1 week of treatment at a dose of 3 mg/kg/day; design: scale not given: the % may be the effect or the level left
Procedure, shortened: (§1)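 Female Zucker fatty rats [Crl:(Zuc)-faBR], 10–12 weeks, 400–500 g, acclimated 7 days on chow. Compound or vehicle (20% EtOH/80% PEG-200) given by daily oral gavage for 2 weeks, 0–100 mg/kg/day. After a 6 h fast, blood was taken before dosing, at 1 wk and at 2 wk. Serum lipids, NEFA and insulin (ELISA) were measured; glucose by glucometer. HDL/non-HDL-C came from Superose 6 gel-filtration profiles. Values are % change from pretreatment, mean ± SEM.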

Rattus norvegicus [2] = test: Percent increase in non-HDL-cholesterol in obese Zucker rats after 2 weeks of treatment at a dose of 30 mg/kg/day; procedure, shortened: as §1
Rattus norvegicus [3] = test: Percent decrease in triglycerides in obese Zucker rats after 1 week of treatment at a dose of 100 mg/kg/day; design: scale not given: the % may be the effect or the level left; procedure, shortened: as §1
Rattus norvegicus [4] = test: Amount of triglycerides in obese Zucker rats after 2 weeks of treatment at a dose of 0 mg/kg/day
Procedure, shortened: (§2)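 Female Zucker fatty rats [Crl:(Zuc)-faBR], 10–12 weeks old (400–500 g), dosed once daily by oral gavage in 20% EtOH/80% PEG-200 for up to 14 days. After a 6-h fast, serum was taken pre-dose, at day 7 (orbital venous plexus, O2/CO2 anaesthesia) and at day 14 (cardiac puncture), stored at −80 °C, and assayed on a Hitachi 912 automatic analyzer. Mean ± SEM.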

Rattus norvegicus [5] = test: Amount of triglycerides in obese Zucker rats at pre-treatment at a dose of 100 mg/kg/day; procedure, shortened: as §2
Rattus norvegicus [6] = test: Percent increase in HDL-cholesterol in obese Zucker rats after 2 weeks of treatment at a dose of 100 mg/kg/day; procedure, shortened: as §1
Rattus norvegicus [7] = test: Percent decrease in nonesterified fatty acids in obese Zucker rats after 2 weeks of treatment at a dose of 3 mg/kg/day; design: scale not given: the % may be the effect or the level left; procedure, shortened: as §1
Rattus norvegicus [8] = test: Percent decrease in nonesterified fatty acids in obese Zucker rats after 1 week of treatment at a dose of 3 mg/kg/day; design: scale not given: the % may be the effect or the level left; procedure, shortened: as §1
Rattus norvegicus [9] = test: Percent decrease in nonesterified fatty acids in obese Zucker rats after 2 weeks of treatment at a dose of 30 mg/kg/day; design: scale not given: the % may be the effect or the level left; procedure, shortened: as §1
Rattus norvegicus [10] = test: Percent decrease in nonesterified fatty acids in obese Zucker rats after 2 weeks of treatment at a dose of 10 mg/kg/day; design: scale not given: the % may be the effect or the level left; procedure, shortened: as §1
Rattus norvegicus [11] = test: Percent decrease in glucose in obese Zucker rats after 1 week of treatment at a dose of 100 mg/kg/day; design: scale not given: the % may be the effect or the level left; procedure, shortened: as §1

Question: With CC(C)(CO)CCCCC(=O)CCCCC(C)(C)CO as the molecule, how does the Activity (Rattus norvegicus [1]) read?
Answer: The Activity was -10%.

Question: And the Activity (Rattus norvegicus [2])?
Answer: The Activity was 27%.

Question: For CC(C)(CCCCC(=O)CCCCC(C)(C)C(=O)O)C(=O)O, which Activity (Rattus norvegicus [3]) is on record?
Answer: The Activity was -60%.

Question: What about the Activity (Rattus norvegicus [4]) of the same molecule?
Answer: Its Activity is 1140 mg/dL.

Question: What about the Activity (Rattus norvegicus [5]) of the same molecule?
Answer: Its Activity is 964 mg/dL.

Question: And the Activity (Rattus norvegicus [6])?
Answer: Its Activity is 79%.

Question: Which Activity (Rattus norvegicus [7]) does the source give for CC(C)(CCCCCC(=O)CCCCCC(C)(C)C(=O)O)C(=O)O here?
Answer: The Activity was -23%.

Question: And the Activity (Rattus norvegicus [8])?
Answer: Its Activity is -15%.

Question: What about the Activity (Rattus norvegicus [9]) of the same molecule?
Answer: Its Activity is -49%.

Question: What about the Activity (Rattus norvegicus [10]) of the same molecule?
Answer: Its Activity is -21%.

Question: What about the Activity (Rattus norvegicus [11]) of the same molecule?
Answer: Its Activity is -21%.
